For one assay, the target named is CDK2 (Homo sapiens, UniProt P24941). The assay is described as follows: ADP-Glo Kinase Assay, cell-free detection of CDK2 activity. The format is biochemical.
The subject of the next assay is HCT116. The assay is described as follows: MTT anti-tumour cell proliferation in vitro, HCT116. The settings on record: Homo sapiens, HCT-116, 36 h, read-out: Cells IC50 (μM) HCT116. The format is cell-based. The method, boiled down:
(§1)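 Cells grown in RPMI1640 with 10% foetal bovine serum at 37 °C, 5% CO2. Seeded at 5000/well in triplicate and allowed 6 h to adhere. Treated with a concentration series of test compound for 36 h. Reference CDK inhibitor at the same concentrations served as positive control, and DMSO as negative control. Stained with 5% MTT; absorbance read at 570 nm.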

The subject of another assay is A549. The assay is described as follows: MTT anti-tumour cell proliferation in vitro, A549. The format is cell-based. The settings on record: Homo sapiens, A549, 36 h, read-out: Cells IC50 (μM) A549. In short, it runs like this: as §1

With `CNC(=O)c1nn(C)c2c1C(C)(C)Cc1cnc(Nc3ccc(N4CCN(C)CC4)cc3)nc1-2` [Milciclib], the IC50 stood at 52.7 ± 3.1 nM against CDK2, 1.1 ± 0.3 µM in the assay on HCT116 and 3.7 ± 0.4 µM with A549.

(Values after PMC6882486 (Journal of Enzyme Inhibition and Medicinal Chemistry, 2019).)
